{
  "source": "ChEMBL document CHEMBL1157379",
  "about": "“Transcriptional response of Candida parapsilosis following exposure to farnesol” (2007)",
  "key": {"[1]": {"system": "Candida parapsilosis", "experiment": "Effect on GDH2 gene expression in Candida parapsilosis CLIB214 by microarray based transcriptional profiling", "assay_type": "functional, organism-based", "in_short": "(§1)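 Strain CLIB214 grown overnight in YPD at 30°C, diluted to A600 0.2 in fresh YPD at 30°C. After 4 h (A600 0.8), farnesol (40 mM methanol stock) added to 50 μM final, or an equal methanol volume as control; cells harvested 2 h later. RNA was accepted only with a 28S/18S ratio of 1.6–2.2. Cy3/Cy5-dCTP-labelled cDNA was made from 25 μg total RNA. Hybridisation was to duplicate-spotted 68-mer oligo arrays (3,849 genes) at 42°C for about 16 h. Six individual comparisons.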"}, "[2]": {"system": "Candida parapsilosis", "experiment": "Antifungal activity against Candida parapsilosis CLIB214 assessed as induction of cell death at 50 uM added 4 hrs after […] growth after 2 hrs by colony counting method", "assay_type": "functional", "in_short": "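Type strain grown overnight in YPD at 30°C, diluted to A600 0.2 in YPD; farnesol (40 mM stock in methanol) added at a final 50 μM, with a methanol-only control. Viability was measured by CFU counts taken 1 h and 2 h after addition.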"}, "[3]": {"system": "Candida parapsilosis", "experiment": "Increase in PDE2 gene expression in Candida parapsilosis CLIB214 at 50 uM after 2 hrs by microarray based transcriptional profiling relative to control", "assay_type": "functional", "in_short": "(§2)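 Strain grown overnight in YPD at 30°C, diluted to A600 0.2 in YPD at 30°C; farnesol (40 mM methanol stock) added at 4 h (A600 0.8), final 50 μM; methanol-only control. Cells collected 2 h later for RNA. Labelled cDNA from 25 μg total RNA (Cy3/Cy5-dCTP) hybridized to 68-mer oligo arrays at 42°C ~16 h; six individual comparisons analysed statistically.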"}, "[4]": {"system": "Candida parapsilosis", "experiment": "Increase in PDB1 gene expression in Candida parapsilosis CLIB214 at 50 uM after 2 hrs by microarray based transcriptional profiling relative to control", "assay_type": "functional", "in_short": "as §2"}, "[5]": {"system": "Candida parapsilosis", "experiment": "Decrease in RLM1 gene expression in Candida parapsilosis CLIB214 at 50 uM after 2 hrs by microarray based transcriptional profiling relative to control", "assay_type": "functional", "in_short": "as §1"}, "[6]": {"system": "Candida parapsilosis", "experiment": "Increase in GRP2 gene expression in Candida parapsilosis CLIB214 by RT-PCR", "assay_type": "functional, organism-based", "in_short": "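Cultures in YPD at 30°C, diluted to A600 0.2; 50 μM farnesol (final) or methanol added at 4 h, RNA harvested 2 h later. RT-PCR: 95°C hot start 1 min 30 s, then 26 cycles (95°C 40 s, 55°C 2 min, 72°C 3 min), final 72°C 5 min; each gene signal normalized to ACT1.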"}, "[7]": {"system": "Candida parapsilosis", "experiment": "Increase in CGD gene ortholog accession number orf19.1026 expression in Candida parapsilosis CLIB214 at 50 uM after 2 hrs by microarray based transcriptional profiling relative to control", "assay_type": "functional", "in_short": "as §1"}, "[8]": {"system": "Candida parapsilosis", "experiment": "Decrease in CGD gene ortholog accession number orf19.4372 expression in Candida parapsilosis CLIB214 at 50 uM after 2 hrs by microarray based transcriptional profiling relative to control", "assay_type": "functional", "in_short": "(§3)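 Cells in YPD at 30°C treated with 50 μM farnesol at 4 h, with a methanol control. RNA harvested 2 h later and kept only if 28S/18S ratio was 1.6–2.2 with no degradation. 25 μg total RNA oligo-dT primed and labeled with Cy3/Cy5-dCTP. Labeled cDNA hybridized about 16 h at 42°C to duplicate-spotted 68-mer oligo arrays. Six individual comparisons analyzed statistically.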"}, "[9]": {"system": "Candida parapsilosis", "experiment": "Decrease in PCL7 gene expression in Candida parapsilosis CLIB214 at 50 uM after 2 hrs by microarray based transcriptional profiling relative to control", "assay_type": "functional", "in_short": "as §1"}, "[10]": {"system": "Candida parapsilosis", "experiment": "Antifungal activity against Candida parapsilosis CLIB214 assessed as growth inhibition at 50 uM added 4 hrs after […] growth within 2 hrs by cell counting method", "assay_type": "functional, organism-based", "in_short": "(§4)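 C. parapsilosis CLIB214 grown overnight in YPD at 30°C, diluted to A600 0.2 in fresh YPD, grown 4 h (A600 0.8), then farnesol added at final 10, 20, 50 or 100 μM from a 40 mM methanol stock. Methanol-only controls. Growth followed by A600 or by cell counting with a particle counter.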"}, "[11]": {"system": "Candida parapsilosis", "experiment": "Decrease in CGD gene ortholog accession number orf19.5212 expression in Candida parapsilosis CLIB214 at 50 uM after 2 hrs by microarray based transcriptional profiling relative to control", "assay_type": "functional", "in_short": "as §3"}, "[12]": {"system": "Candida parapsilosis", "experiment": "Decrease in AMO2 gene expression in Candida parapsilosis CLIB214 at 50 uM after 2 hrs by microarray based transcriptional profiling relative to control", "assay_type": "functional", "in_short": "as §3"}, "[13]": {"system": "Candida parapsilosis", "experiment": "Decrease in CGD gene ortholog accession number orf19.194 expression in Candida parapsilosis CLIB214 at 50 uM after 2 hrs by microarray based transcriptional profiling relative to control", "assay_type": "functional", "in_short": "as §3"}, "[14]": {"system": "Candida parapsilosis", "experiment": "Increase in CGD gene ortholog accession number orf19.6080 expression in Candida parapsilosis CLIB214 at 50 uM after 2 hrs by microarray based transcriptional profiling relative to control", "assay_type": "functional", "in_short": "as §1"}, "[15]": {"system": "Candida parapsilosis", "experiment": "Decrease in CGD gene ortholog accession number orf19.530 expression in Candida parapsilosis CLIB214 at 50 uM after 2 hrs by microarray based transcriptional profiling relative to control", "assay_type": "functional", "in_short": "as §3"}, "[16]": {"system": "Candida parapsilosis", "experiment": "Increase in DOT5 gene expression in Candida parapsilosis CLIB214 at 50 uM after 2 hrs by microarray based transcriptional profiling relative to control", "assay_type": "functional", "in_short": "as §2"}, "[17]": {"system": "Candida parapsilosis", "experiment": "Increase in CGD gene ortholog accession number orf19.5847 expression in Candida parapsilosis CLIB214 at 50 uM after 2 hrs by microarray based transcriptional profiling relative to control", "assay_type": "functional", "in_short": "as §1"}, "[18]": {"system": "Candida parapsilosis", "experiment": "Decrease in ZCF23 gene expression in Candida parapsilosis CLIB214 at 50 uM after 2 hrs by microarray based transcriptional profiling relative to control", "assay_type": "functional", "in_short": "as §1"}, "[19]": {"system": "Candida parapsilosis", "experiment": "Antifungal activity against Candida parapsilosis CLIB214 assessed as growth inhibition at 50 uM after 4 hrs", "assay_type": "functional", "settings": "CLIB214, 4 h", "in_short": "as §4"}, "[20]": {"system": "Candida parapsilosis", "experiment": "Antifungal activity against Candida parapsilosis CLIB214 assessed as growth inhibition at 50 uM added after 8 hrs of bacterial growth measured after 2 hrs", "assay_type": "functional", "settings": "Lodderomyces parapsilosis", "in_short": "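Overnight YPD culture at 30°C diluted to A600 0.2 in YPD. Farnesol added to 50 μM final at 2, 4, 6 or 8 h of growth (A600 about 0.8 at 4 h, 2.3 at 6 h, 6 at 8 h). Growth compared with methanol controls by A600 or cell counts.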"}, "[21]": {"system": "Candida parapsilosis", "experiment": "Increase in CGD gene ortholog accession number orf19.1457 expression in Candida parapsilosis CLIB214 at 50 uM after 2 hrs by microarray based transcriptional profiling relative to control", "assay_type": "functional", "in_short": "as §1"}, "[22]": {"system": "Candida parapsilosis", "experiment": "Increase in KEX2 gene expression in Candida parapsilosis CLIB214 at 50 uM after 2 hrs by microarray based transcriptional profiling relative to control", "assay_type": "functional", "in_short": "as §2"}, "[23]": {"system": "Candida parapsilosis", "experiment": "Increase in CGD gene ortholog accession number orf19.5963 expression in Candida parapsilosis CLIB214 at 50 uM after 2 hrs by microarray based transcriptional profiling relative to control", "assay_type": "functional", "in_short": "as §1"}, "[24]": {"system": "Candida parapsilosis", "experiment": "Decrease in RIA1 gene expression in Candida parapsilosis CLIB214 at 50 uM after 2 hrs by microarray based transcriptional profiling relative to control", "assay_type": "functional", "in_short": "as §1"}, "[25]": {"system": "Candida parapsilosis", "experiment": "Increase in PXP2 gene expression in Candida parapsilosis CLIB214 at 50 uM after 2 hrs by microarray based transcriptional profiling relative to control", "assay_type": "functional", "in_short": "as §2"}},
  "note": "Active and inactive are the calls of the source. No cut-off for these calls is given here.",
  "data": [
    {"smiles": "CC(C)=CCC/C(C)=C/CC/C(C)=C/CO", "note": "[FARNESOL]", "values": [
      {"measurement": "Activity", "setting": "[1]", "result": "inactive"},
      {"measurement": "Activity", "setting": "[2]", "result": 20, "unit": "%"},
      {"measurement": "fold change (FC)", "setting": "[3]", "result": 1.67},
      {"measurement": "fold change (FC)", "setting": "[4]", "result": 1.7},
      {"measurement": "fold change (FC)", "setting": "[5]", "result": 1.6},
      {"measurement": "Activity", "setting": "[6]", "result": "Active"},
      {"measurement": "fold change (FC)", "setting": "[7]", "result": 1.55},
      {"measurement": "fold change (FC)", "setting": "[8]", "result": 1.67},
      {"measurement": "fold change (FC)", "setting": "[9]", "result": 1.75},
      {"measurement": "Activity", "setting": "[10]", "result": "Active"},
      {"measurement": "fold change (FC)", "setting": "[11]", "result": 2.33},
      {"measurement": "fold change (FC)", "setting": "[12]", "result": 1.56},
      {"measurement": "fold change (FC)", "setting": "[13]", "result": 1.84},
      {"measurement": "fold change (FC)", "setting": "[14]", "result": 1.52},
      {"measurement": "fold change (FC)", "setting": "[15]", "result": 1.89},
      {"measurement": "fold change (FC)", "setting": "[16]", "result": 1.5},
      {"measurement": "fold change (FC)", "setting": "[17]", "result": 1.89},
      {"measurement": "fold change (FC)", "setting": "[18]", "result": 1.97},
      {"measurement": "inhibition at 50 µM", "setting": "[19]", "result": 25.5, "unit": "%"},
      {"measurement": "inhibition at 50 µM", "setting": "[20]", "result": 9.5, "unit": "%"},
      {"measurement": "fold change (FC)", "setting": "[21]", "result": 1.55},
      {"measurement": "fold change (FC)", "setting": "[22]", "result": 1.57},
      {"measurement": "fold change (FC)", "setting": "[23]", "result": 1.68},
      {"measurement": "fold change (FC)", "setting": "[24]", "result": 1.65},
      {"measurement": "fold change (FC)", "setting": "[25]", "result": 2.04}
    ]}
  ]
}
